From PubChem
NR2E3 ag-1 – agonists of human NR2E3 nuclear receptor; Q9Y5X4; CHO-S Gal4-NCOR/VP16-NR2E3 two-hybrid, luciferase; inhibition of corepressor binding, % at 3.98 µM; 360,000 compounds, 0.35% hits; AID 602229;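 active = inhibition above the mean of all tested compounds plus 3 SD, cut at about 70% in these data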;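 note: 0% = DMSO with NR2E3 transfected cells and 100% = cells lacking NR2E3 construct; higher means lower luciferase signal from less NR2E3 corepressor binding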
NR2E3 ag-2 – activates human photoreceptor nuclear receptor NR2E3 | Q9Y5X4 | GST-NR2E3/biotin-RetCOR TR-FRET, 1536-well | inhibition of corepressor binding, % at 4.78 µM | 320,000 compounds, 0.12% hits;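 active = percent inhibition above the cutoff of mean plus 3 SD of all tested compounds, set per screening campaign, cut at about 20% in these data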;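 note: 0% = DMSO wells and 100% = biotin wells as full block of FRET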
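Test system: GST-NR2E3 and biotin-RetCOR proteins | Quantity: 1.35 nM GST-tagged NR2E3 final | Medium: Tris pH 7.5 | Also added: 7 nM biotin-RetCOR | Dosing: Compound at 4.8 µM, single dose | Timing: 5 h at 4 °C | Detection: Time-resolved FRET | Read-out basis: Percent inhibition | Benchmarks: Biotin wells as high control, 0.6% DMSO wells as low control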
PGE2 EP2 inh – EP2 receptor (human) inhibition; P43116; C6 glioma cells expressing human EP2, cAMP TR-FRET; cells stimulated with saturating PGE2; inhibition, % at 25 µM; 260,000 compounds, 0.52% hits;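 active = percent inhibition above 40 after rounding to a whole number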;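 note: rat C6 glioma host cells with rolipram phosphodiesterase inhibitor present; the protocol text gives 20 µM as final concentration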
Target sequence (P43116 whole entry, looked up): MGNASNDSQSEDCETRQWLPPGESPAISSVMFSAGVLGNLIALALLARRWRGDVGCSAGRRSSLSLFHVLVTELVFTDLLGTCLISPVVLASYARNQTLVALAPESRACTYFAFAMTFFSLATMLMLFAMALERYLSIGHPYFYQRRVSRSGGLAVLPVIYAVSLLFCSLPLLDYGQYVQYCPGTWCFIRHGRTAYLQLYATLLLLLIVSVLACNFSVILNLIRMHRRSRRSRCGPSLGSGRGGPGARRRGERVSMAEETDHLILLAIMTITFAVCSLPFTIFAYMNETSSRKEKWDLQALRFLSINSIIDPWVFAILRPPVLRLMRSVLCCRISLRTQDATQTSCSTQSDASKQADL
Furin inh – blocks human furin protease activity; P09958; purified furin, fluorogenic substrate cleavage; inhibition, % at 20 µM or 30 µM; 220,000 compounds, 0.061% hits; AID 463115; in the data active = inhibition above about 25%
JMJD2C inh – blocks human GASC-1 demethylase activity | Q9H3R0 | GST-JMJD2C(1-420) H3K9me3 demethylation, DELFIA europium | inhibition, % at 2.35 µM | 330,000 compounds, 0.069% hits;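 active = more than half of a compound's replicate wells show inhibition beyond 50%, single wells judged on their own value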;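 note: signal counts dimethyl H3K9 product captured on neutravidin plate; 0% = median of DMSO wells and 100% = 0.3 times that DMSO median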
EP2 mod – EP2 receptor (human) modulation; P43116; EP2-expressing cells, cAMP HTRF FRET, PGE2 co-stimulation; induction, % at 25 µM; 260,000 compounds, 0.83% hits;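 active = compounds whose cAMP rise, as percent of the full-agonist control response, exceeds 60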;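 note: rat C6 glioma line stably carrying human EP2 under a CMV promoter; the protocol text gives 20 µM as final concentration; 100% = response of wells given 1 µM PGE2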
Active calls of the source: *; ! = not active in a repeat. In the library only some 1.3% were active in any assay of this set; here they are far more common.

What do the screens show for `O=S(=O)(c1cccc(F)c1)N1CCCC(c2nc(-c3cccs3)no2)C1` (stereo unspecified)?
PGE2 EP2 inh: 10; EP2 mod: 0

How did CC1(c2ccccc2)CC(C)(C)N2C(=O)Cc3cccc1c32 (stereo unspecified) do in these assays?
NR2E3 ag-1: 0; NR2E3 ag-2: 0; PGE2 EP2 inh: 5; Furin inh: -26; JMJD2C inh: 0; EP2 mod: 62*

Results for Cc1cc(Cc2c(C)c(C)c(Cc3cc(C)cc(C(C)(C)C)c3O)c(C)c2C)c(O)c(C(C)(C)C)c1 ?
PGE2 EP2 inh: 55*; EP2 mod: 16

Results for Fc1ccc(-c2cc3nc4c(c(N5CCOCC5)n3n2)CCCC4)cc1 ?
NR2E3 ag-1: -116; NR2E3 ag-2: -2; PGE2 EP2 inh: 8; Furin inh: -13; JMJD2C inh: 10; EP2 mod: 74*!

Results for CC(C)c1ccc(C(=O)Nc2ccc3oc(=O)ccc3c2)cc1 ?
PGE2 EP2 inh: 10; EP2 mod: -55

What do the screens show for `COCCNC(=O)CSc1cc(-c2ccccc2)c2ccc(OC)cc2n1`?
NR2E3 ag-1: 8; NR2E3 ag-2: -1; PGE2 EP2 inh: 11; Furin inh: -16; JMJD2C inh: -4; EP2 mod: 63*

Results for COCCNC(=S)N/N=C(\C)c1ccccc1OC ?
NR2E3 ag-1: -8; NR2E3 ag-2: 3; PGE2 EP2 inh: 6; Furin inh: -5; JMJD2C inh: -10; EP2 mod: 18

What do the screens show for `COc1ccc2c(c1)OC[C@H]1[C@H]2N2C(=O)CNC(=O)[C@@]2(C)[C@H]1c1ccccc1`?
JMJD2C inh: 59*

How did S=C(NCCCN1CCOCC1)NC1CCCC1 do in these assays?
NR2E3 ag-1: -8; NR2E3 ag-2: 2; PGE2 EP2 inh: 93*; Furin inh: -8; JMJD2C inh: 10; EP2 mod: 3

How did Cc1nc2scc(-c3cccs3)c2c(=O)n1-n1cccc1 do in these assays?
NR2E3 ag-1: -2; NR2E3 ag-2: 0; PGE2 EP2 inh: 14; Furin inh: -13; JMJD2C inh: 3; EP2 mod: 34

How did CCOc1ccc2[nH]c(=O)c(CN(CCc3ccccc3)Cc3nnnn3C3CCCCC3)cc2c1 do in these assays?
PGE2 EP2 inh: 2; EP2 mod: 62*

How did O=C(NCc1ccco1)C1C(c2ccccc2)C1(Cl)Cl (stereo unspecified) do in these assays?
PGE2 EP2 inh: 6; EP2 mod: -18

How did COc1c(C)cc(Br)cc1C(=O)Nc1ccc(Cc2ccncc2)cc1 do in these assays?
NR2E3 ag-1: 47; NR2E3 ag-2: 6; PGE2 EP2 inh: 11; Furin inh: -20; JMJD2C inh: -13; EP2 mod: 64*

How did COc1cccc(NC(=O)c2sc(NC(=O)c3ccc(C)cc3)nc2C)c1 do in these assays?
PGE2 EP2 inh: 17; EP2 mod: -15

What do the screens show for `CC1(C)CC[C@]2(C(=O)O)CC[C@]3(C)C(=CCC4[C@]56CC[C@@](O)(OC5)C(C)(C)C6CC[C@]43C)C2C1` (stereo partly specified)?
NR2E3 ag-1: -17

How did Cc1ccc(Nc2nc(-c3sc(N)nc3C)cs2)nc1 do in these assays?
PGE2 EP2 inh: 14; EP2 mod: -113

Results for COc1ccccc1C(=O)Nc1nc2ccc(S(C)(=O)=O)cc2s1 ?
NR2E3 ag-1: -49; NR2E3 ag-2: 0; PGE2 EP2 inh: 15; Furin inh: -20; JMJD2C inh: -3; EP2 mod: 1

How did CC(C(=O)Nc1ccccc1Oc1ccccc1)c1ccccc1 (stereo unspecified) do in these assays?
NR2E3 ag-1: 9; NR2E3 ag-2: 0; PGE2 EP2 inh: 6; Furin inh: -9; JMJD2C inh: 3; EP2 mod: 64*

What do the screens show for `Cc1cc(C(F)F)n2nc(C(=O)Nc3ccc(F)c(F)c3)nc2n1`?
PGE2 EP2 inh: 8; EP2 mod: -5

Results for C[C@@H]1CC[C@H]2[C@H](C)[C@@H]3[C@@H](C[C@H]4[C@H]5CC=C6C[C@@H](O)CC[C@]6(C)[C@@H]5C[C@@H](O)[C@]34C)N2C1 ?
PGE2 EP2 inh: 62*; EP2 mod: -9

Results for CCSc1nc2c(c(=O)n(C)c(=O)n2C)n1Cc1cccc2ccccc12 ?
PGE2 EP2 inh: 13; EP2 mod: 72*

What do the screens show for `COc1ccc(-c2nnc(SCC(=O)Nc3cccc4ccccc34)n2C)cc1`?
PGE2 EP2 inh: 10; EP2 mod: -115

What do the screens show for `O=C(c1cccc(Cl)c1)N1N=C(C(F)(F)F)CC1(O)C1CCCCC1` (stereo unspecified)?
PGE2 EP2 inh: 11; EP2 mod: 85*

How did Oc1ccc(Cl)cc1Cc1cc(Cl)cc(Cc2cc(Cl)ccc2O)c1O do in these assays?
PGE2 EP2 inh: 58*; EP2 mod: 7

How did Fc1ccc(C(c2nnnn2CC2CCCO2)N2CCc3ccccc32)cc1 (stereo unspecified) do in these assays?
PGE2 EP2 inh: 2; EP2 mod: 9

How did N#CC1=C(N)SC(N)=C(C#N)C1c1ccc(C(F)(F)F)cc1 do in these assays?
NR2E3 ag-2: 8; PGE2 EP2 inh: 49*; Furin inh: -16; JMJD2C inh: -14; EP2 mod: 13

How did O=C(NCc1ccccc1F)c1ccc2c(c1)OCO2 do in these assays?
NR2E3 ag-1: -24; NR2E3 ag-2: 0; PGE2 EP2 inh: 8; Furin inh: -15; JMJD2C inh: -3; EP2 mod: 11

What do the screens show for `CC1(C)Cc2c(sc(NC(=O)CCN3CCOCC3)c2C#N)CO1`?
PGE2 EP2 inh: 4; EP2 mod: -42

How did Cc1ccc(NS(=O)(=O)c2ccc3c(c2)n(C)c(=O)n3C)cc1 do in these assays?
NR2E3 ag-1: -3; NR2E3 ag-2: -4; JMJD2C inh: 0

How did NC(=O)CC(NC(=O)c1ccccc1)c1ccc(N2CCCCCCC2)c([N+](=O)[O-])c1 (stereo unspecified) do in these assays?
NR2E3 ag-1: 22; NR2E3 ag-2: 2; JMJD2C inh: 6

What do the screens show for `Cc1c(CN2CCc3nc(N4CCCC(C)C4)[nH]c(=O)c3C2)cnn1C` (stereo unspecified)?
PGE2 EP2 inh: 3; EP2 mod: 14

Results for CC1CCN(CC(=O)Nc2ccccc2C(=O)c2ccccc2)CC1 ?
NR2E3 ag-1: 0; NR2E3 ag-2: -1; PGE2 EP2 inh: 0; Furin inh: -29; JMJD2C inh: 0; EP2 mod: 63*
